Experimental data as given in ChEMBL document CHEMBL2157922, “Synthesis and antifungal activity of diverse C-2 pyridinyl and pyridinylvinyl substituted quinolines” (2012).
In brackets after ≈: the same amount, converted by molar mass.

Key:
[1] = system: Cryptococcus neoformans; assay: Antifungal activity against Cryptococcus neoformans IM 972724 after 48 hrs by broth microdilution technique; type: functional; conditions: IM 972724, 48 h
How it was run: (§1)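 C. neoformans was tested by 96-well RPMI-1640 microdilution, with DMSO-matched growth and sterility control wells. Plates were incubated 48 h at 30 °C in a moist, dark chamber and read at OD405. % inhibition = 100 − (CTW − SCW)/(GCW − SCW), in duplicate. For the clinical isolates, MIC80 and MIC50 are the lowest concentrations giving 80% and 50% inhibition.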

[2] = system: Candida albicans; assay: Antifungal activity against Candida albicans CCC 129 after 48 hrs by broth microdilution technique; type: functional; conditions: CCC 129, 48 h
[3] = system: Cryptococcus neoformans; assay: Antifungal activity against Cryptococcus neoformans IM 972751 after 48 hrs by broth microdilution technique; type: functional; conditions: IM 972751, 48 h; how it was run: as §1
[4] = system: Cryptococcus neoformans; assay: Antifungal activity against Cryptococcus neoformans ATCC 32264 at 31.2 ug/ml after 48 hrs; type: functional; conditions: ATCC 32264, 48 h; how it was run: as §1
[5] = system: Candida albicans; assay: Antifungal activity against Candida albicans ATCC 10231 at 31.2 ug/ml after 24 hrs; type: functional; conditions: ATCC 10231, 24 h
How it was run: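 C. albicans was grown in 96-well RPMI-1640 broth microdilution with compound wells diluted from DMSO stocks. Growth wells with matched DMSO and sterility wells were included. After 24 h at 30 °C in a moist, dark chamber, OD405 was read. % inhibition = 100 − (CTW − SCW)/(GCW − SCW) OD, done in duplicate.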

[6] = system: Cryptococcus neoformans; assay: Antifungal activity against Cryptococcus neoformans IM 983036 after 48 hrs by broth microdilution technique; type: functional; conditions: IM 983036, 48 h; how it was run: as §1
[7] = system: Candida albicans; assay: Antifungal activity against Candida albicans ATCC 10231 after 48 hrs by broth microdilution technique; type: functional; conditions: ATCC 10231, 48 h
How it was run: (§2)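 Yeasts were tested by CLSI broth microdilution in RPMI-1640 buffered to pH 7.0 with MOPS, with compound from 250 down to 0.98 in DMSO stocks. Trays were held at 30 °C in a moist, dark chamber. MIC100, the lowest concentration giving total visual inhibition against the growth control, was read by eye at 48 h.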

[8] = system: Candida albicans; assay: Antifungal activity against Candida albicans CCC 128 after 48 hrs by broth microdilution technique; type: functional; conditions: CCC 128, 48 h
[9] = system: Aspergillus flavus; assay: Antifungal activity against Aspergillus flavus ATCC 9170 after 48 hrs by broth microdilution technique; type: functional; conditions: ATCC 9170, 48 h
How it was run: (§3)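 Moulds and dermatophytes were run by CLSI broth microdilution in MOPS-buffered RPMI-1640 at pH 7.0. Aspergillus was incubated at 30 °C and dermatophytes at 28–30 °C, in a moist, dark chamber. MIC100, the lowest concentration with no visible growth, was read visually at a time set by growth of the control fungus.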

[10] = system: Aspergillus fumigatus; assay: Antifungal activity against Aspergillus fumigatus ATCC 26934 after 48 hrs by broth microdilution technique; type: functional; conditions: ATCC 26934, 48 h; how it was run: as §3
[11] = system: Saccharomyces cerevisiae; assay: Antifungal activity against Saccharomyces cerevisiae ATCC 9763 after 48 hrs by broth microdilution technique; type: functional; conditions: ATCC 9763, 48 h; how it was run: as §2
[12] = system: Cryptococcus neoformans; assay: Antifungal activity against Cryptococcus neoformans IM 042074 after 48 hrs by broth microdilution technique; type: functional; conditions: IM 042074, 48 h; how it was run: as §1
[13] = system: Cryptococcus neoformans; assay: Antifungal activity against Cryptococcus neoformans IM 00319 after 48 hrs by broth microdilution technique; type: functional; conditions: IM 00319, 48 h; how it was run: as §1
[14] = system: Candida albicans; assay: Antifungal activity against Candida albicans CCC 125 after 48 hrs by broth microdilution technique; type: functional; conditions: CCC 125, 48 h
[15] = system: Candida albicans; assay: Antifungal activity against Candida albicans CCC 130 after 48 hrs by broth microdilution technique; type: functional; conditions: CCC 130, 48 h
[16] = system: Candida parapsilosis; assay: Antifungal activity against Candida parapsilosis CCC 124 after 48 hrs by broth microdilution technique; type: functional; conditions: Lodderomyces parapsilosis, CCC 124, 48 h
[17] = system: Candida albicans; assay: Antifungal activity against Candida albicans CCC 126 after 48 hrs by broth microdilution technique; type: functional; conditions: CCC 126, 48 h
[18] = system: Candida tropicalis; assay: Antifungal activity against Candida tropicalis CCC 131 after 48 hrs by broth microdilution technique; type: functional; conditions: CCC 131, 48 h
[19] = system: Nakaseomyces glabratus; assay: Antifungal activity against Candida glabrata CCC 115 after 48 hrs by broth microdilution technique; type: functional; conditions: CCC 115, 48 h
[20] = system: Cryptococcus neoformans; assay: Antifungal activity against Cryptococcus neoformans ATCC 32264 after 48 hrs by broth microdilution technique; type: functional; conditions: ATCC 32264, 48 h; how it was run: as §2
[21] = system: Candida albicans; assay: Antifungal activity against Candida albicans CCC 130 after 24 hrs by broth microdilution technique; conditions: CCC 130, 24 h
[22] = system: Pichia kudriavzevii; assay: Antifungal activity against Candida krusei CCC 117 after 48 hrs by broth microdilution technique; type: functional; conditions: CCC 117, 48 h
[23] = system: Nannizzia gypsea; assay: Antifungal activity against Microsporum gypseum CCC 115 after 48 hrs by broth microdilution technique; type: functional; conditions: CCC 115, 48 h; how it was run: as §3
[24] = system: Candida albicans; assay: Antifungal activity against Candida albicans CCC 127 after 48 hrs by broth microdilution technique; type: functional; conditions: CCC 127, 48 h
[25] = system: Trichophyton mentagrophytes; assay: Antifungal activity against Trichophyton mentagrophytes ATCC 9972 after 48 hrs by broth microdilution technique; type: functional; conditions: ATCC 9972, 48 h; how it was run: as §3
[26] = system: Aspergillus niger; assay: Antifungal activity against Aspergillus niger ATCC 9029 after 48 hrs by broth microdilution technique; type: functional; conditions: ATCC 9029, 48 h; how it was run: as §3
[27] = system: Cryptococcus neoformans; assay: Antifungal activity against Cryptococcus neoformans IM 983040 after 48 hrs by broth microdilution technique; type: functional; conditions: IM 983040, 48 h; how it was run: as §1
[28] = system: Trichophyton rubrum; assay: Antifungal activity against Trichophyton rubrum CCC 113 after 48 hrs by broth microdilution technique; type: functional; conditions: CCC 113, 48 h

MIC50 [1]: 31.2 µg/mL (≈ 125 µM)
MIC80 [1]: 62.5 µg/mL (≈ 250 µM)
MIC50 [2]: 31.2 µg/mL (≈ 125 µM)
MIC80 [2]: 62.5 µg/mL (≈ 250 µM)
MIC50 [3]: 15.6 µg/mL (≈ 62.3 µM)
MIC80 [3]: 31.2 µg/mL (≈ 125 µM)
MIC50 [6]: 31.2 µg/mL (≈ 125 µM)
MIC80 [6]: 62.5 µg/mL (≈ 250 µM)
MIC [7]: 125 µg/mL (≈ 499 µM)
MIC50 [7]: 15.6 µg/mL (≈ 62.3 µM)
MIC80 [7]: 31.2 µg/mL (≈ 125 µM)
MIC50 [8]: 31.2 µg/mL (≈ 125 µM)
MIC80 [8]: 62.5 µg/mL (≈ 250 µM)
MIC [9]: 250 µg/mL (≈ 999 µM)
MIC [10]: 250 µg/mL (≈ 999 µM)
MIC [11]: 250 µg/mL (≈ 999 µM)
MIC50 [12]: 15.6 µg/mL (≈ 62.3 µM)
MIC80 [12]: 62.5 µg/mL (≈ 250 µM)
MIC50 [13]: 15.6 µg/mL (≈ 62.3 µM)
MIC80 [13]: 62.5 µg/mL (≈ 250 µM)
MIC50 [14]: 15.6 µg/mL (≈ 62.3 µM)
MIC80 [14]: 31.2 µg/mL (≈ 125 µM)
MIC80 [15]: 31.2 µg/mL (≈ 125 µM)
MIC50 [16]: 7.8 µg/mL (≈ 31.2 µM)
MIC80 [16]: 15.6 µg/mL (≈ 62.3 µM)
MIC50 [17]: 62.5 µg/mL (≈ 250 µM)
MIC80 [17]: 62.5 µg/mL (≈ 250 µM)
MIC50 [18]: 62.5 µg/mL (≈ 250 µM)
MIC80 [18]: 125 µg/mL (≈ 499 µM)
MIC50 [19]: 15.6 µg/mL (≈ 62.3 µM)
MIC80 [19]: 31.2 µg/mL (≈ 125 µM)
MIC [20]: 125 µg/mL (≈ 499 µM)
MIC50 [20]: 15.6 µg/mL (≈ 62.3 µM)
MIC80 [20]: 31.2 µg/mL (≈ 125 µM)
MIC50 [21]: 15.6 µg/mL (≈ 62.3 µM)
MIC50 [22]: 15.6 µg/mL (≈ 62.3 µM)
MIC80 [22]: 31.2 µg/mL (≈ 125 µM)
MIC [23]: 125 µg/mL (≈ 499 µM)
MIC50 [24]: 31.2 µg/mL (≈ 125 µM)
MIC80 [24]: 62.5 µg/mL (≈ 250 µM)
MIC [25]: 125 µg/mL (≈ 499 µM)
MIC [26]: > 250 µg/mL
MIC50 [27]: 31.2 µg/mL (≈ 125 µM)
MIC80 [27]: 62.5 µg/mL (≈ 250 µM)
MIC [28]: 125 µg/mL (≈ 499 µM)
Compound: Fc1ccc2nc(/C=C/c3ccccn3)ccc2c1
inhibition at 31.2 µg/mL [4]: 80%
inhibition at 31.2 µg/mL [5]: 80%
MFC [7]: > 250 µg/mL
MFC [9]: > 250 µg/mL
MFC [10]: > 250 µg/mL
MFC [11]: > 250 µg/mL
MFC [20]: > 250 µg/mL
MFC [23]: > 250 µg/mL
MFC [25]: > 250 µg/mL
MFC [28]: > 250 µg/mL
